# Test results: paper PMC3901407 (Nature methods, 2013)
# Legend:
# WT-ZAK and C22A-ZAK [1] = biological target: T1, WT-ZAK and C22A-ZAK (Homo sapiens, UniProt Q9NYL2); experiment: gel-based ABPP, HNEyne labelling in proteomes; assay type: binding; details: 10 μM HNEyne, 1 hour, HEK-293T lysate
# WT-ZAK and C22A-ZAK [2] = biological target: T1, WT-ZAK and C22A-ZAK; experiment: gel-based ABPP, HNEyne labelling in living cells; assay type: cell-based; details: 5 μM HNEyne, 1 hour, 37°C
# [3] = test system: JNK activation in WT-ZAK-transfected HEK-293T cells; experiment: Western blotting of phospho-JNK; assay type: cell-based, human; details: H2O2 1 mM, 30 min
# Procedure, shortened: (§1)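 HEK-293T cells stably expressing FLAG-ZAK came from retroviral infection and hygromycin selection. They grew 24 h in DMEM/10% FBS, then were serum-starved 24 h and treated at 37 °C. Cells were sonicated in PBS with protease and phosphatase inhibitors. For blotting, 30 μg soluble lysate went on SDS-PAGE and nitrocellulose, blocked in 5% milk/TBST, with primary antibodies (1:2000, 16 h, 4 °C) and IRDye secondaries (1:10,000, 1 h). Read-out: infrared-scanned phospho-JNK, normalized.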
# [4] = test system: JNK activation in C22A-ZAK-transfected HEK-293T cells; experiment: Western blotting of phospho-JNK; assay type: cell-based, human; details: H2O2 1 mM, 30 min
# Procedure, shortened: as §1
# T1 sequence (Q9NYL2 1-455 isoform Q9NYL2-2, stated change not applied): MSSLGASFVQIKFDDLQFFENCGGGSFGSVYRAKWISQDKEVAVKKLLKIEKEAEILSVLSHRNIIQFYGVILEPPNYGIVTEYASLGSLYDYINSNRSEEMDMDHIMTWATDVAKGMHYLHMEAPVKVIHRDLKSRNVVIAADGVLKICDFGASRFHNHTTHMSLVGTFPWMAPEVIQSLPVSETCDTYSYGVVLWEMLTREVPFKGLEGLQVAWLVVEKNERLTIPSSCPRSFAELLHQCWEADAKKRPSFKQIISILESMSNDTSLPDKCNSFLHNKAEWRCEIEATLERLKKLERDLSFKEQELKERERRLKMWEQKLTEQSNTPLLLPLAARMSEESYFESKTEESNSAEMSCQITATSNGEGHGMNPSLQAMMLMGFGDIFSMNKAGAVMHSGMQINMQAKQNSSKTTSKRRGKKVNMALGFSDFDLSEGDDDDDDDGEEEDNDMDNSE
SMILES,direct labeling of ZAK by HNEyne in vitro (WT-ZAK and C22A-ZAK [1]),direct labeling of ZAK by HNEyne in living cells (WT-ZAK and C22A-ZAK [2]),JNK activity after H2O2 [3],JNK activity after H2O2 [4]
C#CCCCC(O)C=CC=O (stereo not shown) [HNEyne],"direct labeling of WT-, but not the C22A-ZAK mutant","direct labeling of WT-, but not the C22A-ZAK mutant",–,–
OO [H2O2],–,–,stimulated JNK activity,stimulated JNK activity
